From the RNAGym collection of RNA variant scans (doi:10.1126/science.aae0568) come the findings set out here.

This sample holds only a part of the variants without activity.

B1: tRNA (parent)
chain: GUUCCGUUGGCGUAAUGGUAACGCGUCUCCCUCCUAAGGAGAAGACUGCGGGUUCGAGUCCCGUACGGAACG

The variants in the series derive from B1. The series is described as follows: yeast fitness relative to wild type (ratio to wild type); higher = fitter; tRNA-Arg(CCU), competitive growth, 37 C, YPD. The essentials:
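For this measurement, the tRNA-Arg(CCU) gene was varied by chemical synthesis at a 3% per-site mutation rate across 69 sites, and each variant was placed at the native genomic locus in Saccharomyces cerevisiae. The pooled strains went through a 24-hour competition in YPD at 37°C in six parallel replicates, with amplicons from start and end populations read by 100-nucleotide paired-end sequencing. Darwinian fitness relative to wild type followed from the change in each genotype's frequency. Genotypes needed ≥ 100 starting reads, and estimates < 0.5 were set to 0.5.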
GUUCCGAUGGCGUGAUGCUAACGCGUCUCCCUCCUAAGGAGAAGACUGCGGGUCCGAGUCCCGUACGGAACG: the yeast fitness was ≤ 0.5.
For the variant GUUCCCUUGGCGUAAUGGUAACGCGUCUCCCACCUAAGGAGAAGACUGCGGGUUCGAGUCCCGUACGGAACG, the yeast fitness amounted to 0.756.
For the variant GUUCCGAUGGCGUAAUGGUACCGCGUCUCCGUCCUAAGGAGAAGACUGCGGGUUCGAGUCCCGUACGGAACG, the yeast fitness is ≤ 0.5.
With GUUCCGAUGGCGUAAUGGUUACGCGUCUCCCUCCUAAGGAGAAGACUGCGGGUUAGAGUCCCGUAUGGAACG, the yeast fitness was found to be 0.894.
The same measure for GUUCCGAUGGCGUGAUGGUAACGCGUCGCUCUCCUAAGGAGAAGACUGCGGGUUCGAGUCCCGUACGGAACG: ≤ 0.5; for GUUCCGAUGGCGUGAUGGUAACGCGUCUCCUUCCUAAGCCGAAGUCCGCGGGUUCGAGUCCCGUACGCAACG: ≤ 0.5; for GUUCCUUUGGCGUAAUGGUAACGCGUCUCCCUCCUAAGGAGAAGACUGCGGGUUCGAGUCCCCUACGGAACG: 0.615.
The same measure for GUUCCUUUGGCGUAAUGGUAACGCGUCUCCCACCUAAGGAGAAGACUGCGGGUUCCAGUCCCGUACGGAACG: ≤ 0.5; for GUUCCGAUGGCGUAGUGAUAACGCGUCUCCCUCCUAAGGAGAAGACUGCGGGUUCGAGUCCCGUACGGAACG: 0.669; for GUUCCUUUGGCGUAAUGGUAACGCGUCUCCCUCCUAAGGAGAAGACUGCGGGUUCGAGUCCCGUACGGAACG: 0.918.
The same measure for GUUCCGAUGGCGUCAUGGUAACGCGUCUCACUCCUGAGGAGAAGACUGCGGGUUCGAGUCCUAUACGGAUCG: ≤ 0.5; for GUUCCGAUGGCGUAAUGGUACCGCGUCUCCCUACUAAGGAGAAGUCUGCGGGUUCGAGUCCCGUACGGUACG: ≤ 0.5.
GUUCCUUUGGCGUAAUGGUAACGCGUCUCCCUCCUAAGGAGAAGACUGCGGGUUCGAGUCCCGUACGCAACG: the yeast fitness is 0.794.
The same measure for GUUCCUUUGGCGUAAUGGUAACGCGUCUCCCUCCUAAGGAGAACACUGCGGGUUCGAGUCCCGUACGGAACG: 0.755; for GUUCCGAUGGCGUAAUGGUCACGCGACUCCCUCCUAAGGAGAAGACUGCGGGUUCGAGUCCCGUACGGAACG: ≤ 0.5.
For the variant GUUCCGAUGGCGUAAUGGUAGCGCGUCUCCCUCCUAAGGAGAAGACUGCGGGUUCGAGUCGCGUAGGGAACG, the yeast fitness is ≤ 0.5.
On to GUUCCGAUGGCGUAAUGGUAGCGCGUCAUCCUCCUAAGGAGAAGACUGCGGGUUCGAAUCCCGUACGGAACG, for which the yeast fitness worked out at 0.598.
The same measure for GUUCCGAUGGCGUAAUGGUAACGCGUCUCCCUCCUACGGAGAAGACUGCGAGUUCGAGUCCCGUACAGAACG: ≤ 0.5.
The same measure for GUUCCGAUGGCGUAAUGGUCACGCGUCUCCCUCCUAAGGAGAAGACUGCGGGUUCGAAUCCCAUACGGAACG: ≤ 0.5; for GUUCCUUUGGCGUAAUGGUAACGCGUCUCCCUCCUAAGGGGAAGACUGAGGGUUCGAGUCGCGUACGGAACG: ≤ 0.5.
The same measure for GUUCCGAUGGCGUAUUGGUAACGCGUCUCCCUCCUAAGGAGAAGACUGCGGGUUCGAGUCCCAUACAGAACG: ≤ 0.5.
For the variant GUUCCCUUGGCGUAAUGGUAACGCGUCUCCCUCCUAAGGAGAAGACUGCGGGAUCGAGUACCGUACGGAACG, the yeast fitness is ≤ 0.5.
As to GUUCCCUUGGCGUAAUGGUAACGCGUCUCCCUCCUAAGGAGAAGACUGCGGGUUCGAGUCCCGAACGGAACG, the yeast fitness turned out to be 0.853.
The same measure for GUUCCUUUGGCGUAAUGGUAACGCGUCUCCCUCCUAAGGAGAAGACUGCGGGUUCGAGUCCUGUACGGAACG: 0.831.
The same measure for GUUCCCUUGGCGUAAUGGUAACGCGUCUCCCUCCAAAGGAGAUGACUGCGGGUUCGAGUCCUGUACGCAACG: ≤ 0.5; for GUUCCGAUGGCGUAAUGGUGACACGGCUCCCUCCUAAGGAGAAGACUGCGGGUUCGAGUCCCGUGGGGAACG: ≤ 0.5; for GUUCCGAUGGCGUAAUGGUGACGCGUCUUCCUCCUAAGGAGAAGACUGCGGGUUCGCGUCCCGUACGGAACG: ≤ 0.5.
On to GUUCCGAUGGCGUAUUGGUAACGCGUCUCCCUCCUAAGGAGAAGACUGCGGGUUCGAGUCCCGUACGGAACG, for which the yeast fitness was determined as 0.587.
As to GUUCCCUUGGCGUAAUGGUAACGCGUCUCCCACCUAAGGAAAAGAUUGCGGGUUCGAGUCCCGUACGGAACG, the yeast fitness was ≤ 0.5.
As to GUUCCGAUGGCGUAGUGGUAACACAUCUCCCUCCUAAGGAGAAGACUGCGGGUUCGAGUCCCGUACGGCACG, the yeast fitness was ≤ 0.5.
Turning to GUUCCGAUGGCGUAAUGGUGACGCGUCUCCCUCCUAAGGAGAAGAGUGCGGGUUCGAGUCCCCUACCGUACG, the yeast fitness is ≤ 0.5.
For the variant GUUCCCUUGGCGUAAUGGUAACGCGUCCCACUCCUAAGAAGAAGACUGCGGGUUCGAGUCCCGUACGGAACG, the yeast fitness is ≤ 0.5.
The same measure for GUUCCUUUGGCGUAAUGCUAACGCGUCUCCCUCCUAAGGAGAAGACUGGGGGUUCGAGUCCCGUACGGAACG: ≤ 0.5; for GUUCCGAUGGCGUAGUGGUAACACGUCUCCCUCCUAAGGAGAAGACUGCGGGUUCGAGUCCCCUACGGAACG: 0.557.
With GUUCCGAUGGCGUCAUGGUGACGCGUCUCCCUCCUAAGGAGAAGACUGCGGGUUCGAGUCCCGUAGGGAACG, the yeast fitness is ≤ 0.5.
Consider GUUCCGAUGGCGUAAUGGUAGCGCGUCUCGCUCCUGAGGAGAAGAGUGCGGGUCCGUGUCCCGUACGGAACG, for which the yeast fitness is ≤ 0.5.
Consider GUUCCGAUGGCGUAAUGGUAACGCGUCUCCCUCCUUAGGAGAAGACUGCGGGUUCGAGUCCCGCACGGAACG, for which the yeast fitness is ≤ 0.5.
The same measure for GUUCCCUUGGCGUAAUGGUAACGCGUCUCCCUCCUAAGGAGAAGACAGCGGGUUCGAGUCCCGUACGGAACG: 0.818.
